Data reported in ChEMBL document CHEMBL1128673, “Conformationally constrained phosphotyrosyl mimetics designed as monomeric Src homology 2 domain inhibitors” (J Med Chem, 1995).

Experiments:
[1] = In vitro binding to p85-C SH2 domain
In short: (§1)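 GST fusion of the p85 PI-3 kinase C-terminal SH2 domain (0.5–1.0 μM, Bradford) with 35 fmol (67 nCi) [125I]Bolton–Hunter-labelled IRS-1 pY628 phosphopeptide and varying unlabelled pTyr analogue in 20 mM Tris-HCl, 250 mM NaCl, 0.1% BSA, 10 mM DTT, pH 7.4. Glutathione-agarose capture ran overnight at 22 °C, then 12000g for 5 min; pellet 125I was gamma-counted.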

[2] = target: Tyrosine-protein kinase Lck (Homo sapiens) (UniProt P06239); assay: In vitro binding to p56 Lck SH2 domain
In short: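 Lck SH2 domain as a GST fusion (0.5–1.0 μM, Bradford) with 35 fmol (67 nCi) [125I]Bolton–Hunter hmT pY324 phosphopeptide and varying unlabelled pTyr analogue in 20 mM Tris-HCl, 250 mM NaCl, 0.1% BSA, 10 mM DTT, pH 7.4. Complexes were captured on glutathione-agarose overnight at 22 °C, pelleted at 12000g for 5 min, and unwashed pellets gamma-counted.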

[3] = In vitro binding to Phospholipase C-gamma SH2 domain
In short: as §1, with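 “Competition binding used GST” for “GST”, “PLCγ” for “p85 PI-3 kinase”, “PDGF pY1021” for “IRS-1 pY628”, “plus” for “and”, “analogue. Buffer was” for “analogue in”, “°C with mixing,” for “°C,”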

[4] = target: T1, Tyrosine-protein phosphatase non-receptor type 11 (Homo sapiens) (UniProt Q06124); assay: In vitro binding to SH-PTP2-N (SHP-2) SH2 domain
T1 sequence (whole entry): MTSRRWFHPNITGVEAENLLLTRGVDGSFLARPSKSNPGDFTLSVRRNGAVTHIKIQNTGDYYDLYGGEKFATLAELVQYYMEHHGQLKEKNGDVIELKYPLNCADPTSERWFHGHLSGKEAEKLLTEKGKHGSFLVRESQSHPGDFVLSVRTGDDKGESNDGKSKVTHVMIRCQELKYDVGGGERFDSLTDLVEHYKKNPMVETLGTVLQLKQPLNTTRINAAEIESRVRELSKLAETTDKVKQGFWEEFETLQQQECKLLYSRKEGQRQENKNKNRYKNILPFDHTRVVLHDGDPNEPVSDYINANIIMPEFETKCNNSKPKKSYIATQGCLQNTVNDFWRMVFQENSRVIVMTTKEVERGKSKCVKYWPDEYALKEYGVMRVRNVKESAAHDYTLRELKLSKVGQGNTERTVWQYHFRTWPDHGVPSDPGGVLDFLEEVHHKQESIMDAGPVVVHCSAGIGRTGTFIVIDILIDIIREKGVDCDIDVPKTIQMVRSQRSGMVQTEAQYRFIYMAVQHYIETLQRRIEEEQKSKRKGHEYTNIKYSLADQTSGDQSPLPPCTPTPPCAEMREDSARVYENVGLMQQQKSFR
In short: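 SH-PTP2 N-terminal SH2 domain as a GST fusion (0.5–1.0 μM, Bradford) was mixed with 35 fmol (67 nCi) [125I]Bolton–Hunter IRS-1 pY1172 phosphopeptide and varying unlabelled pTyr analogue in 20 mM Tris-HCl, 250 mM NaCl, 0.1% BSA, 10 mM DTT, pH 7.4. Glutathione-agarose pull-down ran overnight at 22 °C, then 12000g for 5 min, with gamma counting of unwashed pellets.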

[5] = target: Proto-oncogene tyrosine-protein kinase Src (Homo sapiens) (UniProt P12931); assay: In vitro binding to Src SH2 domain
[6] = target: Growth factor receptor-bound protein 2 (Homo sapiens) (UniProt P62993); assay: In vitro binding to Growth factor receptor bound protein 2
In short: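 GST–Grb2 SH2 fusion (0.5–1.0 μM, Bradford-estimated) with 35 fmol (67 nCi) [125I]Bolton–Hunter-labelled Shc pY317 phosphopeptide and varying unlabelled pTyr analogue in 20 mM Tris-HCl, 250 mM NaCl, 0.1% BSA, 10 mM DTT, pH 7.4. Glutathione-agarose was added, then overnight at 22 °C with mixing. After centrifugation at 12000g for 5 min, unwashed pellet radioactivity was gamma-counted.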

Sequence of Proto-oncogene tyrosine-protein kinase Src (Homo sapiens) (P12931 2-536 limits assumed): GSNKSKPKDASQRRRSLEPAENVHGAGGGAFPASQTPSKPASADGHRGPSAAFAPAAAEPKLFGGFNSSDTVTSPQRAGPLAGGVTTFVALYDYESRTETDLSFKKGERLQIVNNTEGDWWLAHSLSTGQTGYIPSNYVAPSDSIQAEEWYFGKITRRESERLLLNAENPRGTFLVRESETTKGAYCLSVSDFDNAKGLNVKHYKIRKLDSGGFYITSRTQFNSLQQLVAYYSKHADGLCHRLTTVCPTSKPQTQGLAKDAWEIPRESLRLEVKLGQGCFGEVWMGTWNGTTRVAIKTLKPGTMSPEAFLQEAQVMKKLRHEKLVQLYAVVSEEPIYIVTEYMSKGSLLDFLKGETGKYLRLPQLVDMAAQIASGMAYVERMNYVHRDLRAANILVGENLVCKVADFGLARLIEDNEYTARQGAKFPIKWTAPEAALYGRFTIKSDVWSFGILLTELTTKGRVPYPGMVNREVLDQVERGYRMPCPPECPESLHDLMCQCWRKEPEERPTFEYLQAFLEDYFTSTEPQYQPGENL
Sequence of Tyrosine-protein kinase Lck (Homo sapiens) (P06239 2-509 limits assumed): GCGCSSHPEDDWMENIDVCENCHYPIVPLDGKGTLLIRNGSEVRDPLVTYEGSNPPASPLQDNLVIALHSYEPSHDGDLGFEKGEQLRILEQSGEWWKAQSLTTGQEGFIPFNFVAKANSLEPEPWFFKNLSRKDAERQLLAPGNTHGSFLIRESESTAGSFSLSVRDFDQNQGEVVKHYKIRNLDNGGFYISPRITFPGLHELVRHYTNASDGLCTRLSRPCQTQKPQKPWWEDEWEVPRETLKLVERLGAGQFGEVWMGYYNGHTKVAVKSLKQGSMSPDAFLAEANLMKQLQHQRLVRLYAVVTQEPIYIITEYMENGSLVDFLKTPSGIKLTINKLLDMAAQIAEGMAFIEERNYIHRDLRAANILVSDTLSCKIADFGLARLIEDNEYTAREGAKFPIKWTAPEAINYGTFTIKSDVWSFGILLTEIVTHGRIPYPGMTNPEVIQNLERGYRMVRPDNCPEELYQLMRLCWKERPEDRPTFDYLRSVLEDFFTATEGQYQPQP

Row | SMILES | ID50 [1] [µM] | ID50 [2] [µM] | ID50 [3] [µM] | ID50 [4] [µM] | ID50 [5] [µM] | ID50 [6] [µM]
1 | N[C@@H](Cc1ccc(OP(=O)(O)O)cc1)C(=O)O | 3500 | 5000 | 2300 | > 33000 | 3500 | 6200
2 | CC(=O)N1CC2Cc3cc(O)ccc3C(C)(C2)C1 (racemic) | > 5000 | > 6000 | > 6000 | > 3000 | > 6000 | 
3 | CC(=O)N[C@H](C(N)=O)[C@H]1CCc2cc(OP(=O)(O)O)ccc21 (racemic) | 1500 | 1500 | > 3000 | > 3000 | > 3000 | > 3000

More lines, now with the values ahead:

Row | ID50 [1] [µM] | ID50 [2] [µM] | ID50 [3] [µM] | ID50 [4] [µM] | ID50 [5] [µM] | ID50 [6] [µM] | SMILES
4 | 1500 | > 3000 | 400 | > 3000 | 1000 |  | CC(=O)N[C@@H](Cc1ccc(OP(=O)(O)O)cc1)C(N)=O
5 | 1300 | > 3000 | > 3000 | > 3000 | 900 |  | CC(=O)N1CC2Cc3cc(OP(=O)(O)O)ccc3C(C)(C2)C1 (racemic)
6 | 1500 | > 3000 | > 3000 | > 3000 | > 3000 | > 3000 | CC(=O)N[C@H](C(N)=O)[C@@H]1CCc2cc(OP(=O)(O)O)ccc21 (racemic)
